≈ marks a conversion by molar mass, not a printed value. Values belong to the compound of their own block, whether it stands above or below them.
Legend:
[1] = Kinetic solubility of the compound in pH 7.4 aqueous buffer at 500 uM measured after 90 mins by spectrophotometric method; type: physicochemical; conditions: read-out: Kinetic_solubility
[2] = Permeability of the compound at 500 uM after 20 hrs by PAMPA; type: ADME
Method in brief: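 Donor compartment starts at 500 μM compound; after 20 h incubation, receiver-well absorbance read by spectrophotometry; permeation normalized to flux across a blank filter.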

[3] = Stability of the compound in plasma (unknown origin) assessed as parent compound remaining at 5 uM measured after 1 hr by LC-MS analysis; type: ADME, cell-free; conditions: read-out: Stability
Method in brief: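 5 μM compound incubated in 100% plasma for 1 h at 37 °C; % remaining by LC–MS.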

[4] = Intrinsic clearance in human liver microsomes at 3 uM measured up to 90 mins in presence of metabolic phase 1 cofactors by LC-MS analysis; type: ADME, Microsome; conditions: 1.5 h
[5] = Chemical stability of the compound in pH 7.4 aqueous buffer assessed as parent compound remaining at 2 uM measured after 24 hrs by LC-MS analysis; type: physicochemical; conditions: read-out: Stability
Method in brief: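 Compound at 2 μM final in aqueous buffer pH 7.4, sampled at 1, 7 and 24 h; LC–MS quantitation of each aliquot, % remaining expressed relative to the zero time point.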

[6] = biological target: T1, Peroxisome proliferator-activated receptor gamma (Homo sapiens, UniProt P37231); assay: Inverse agonist activity at His6-tagged PPARgamma LBD (unknown origin) assessed as inhibition of rosiglitazone-induced N-terminal biotinylated co-activator SRC1 box2 peptide recruitment measured after 30 mins by TR-FRET assay
T1 sequence (P37231 whole entry): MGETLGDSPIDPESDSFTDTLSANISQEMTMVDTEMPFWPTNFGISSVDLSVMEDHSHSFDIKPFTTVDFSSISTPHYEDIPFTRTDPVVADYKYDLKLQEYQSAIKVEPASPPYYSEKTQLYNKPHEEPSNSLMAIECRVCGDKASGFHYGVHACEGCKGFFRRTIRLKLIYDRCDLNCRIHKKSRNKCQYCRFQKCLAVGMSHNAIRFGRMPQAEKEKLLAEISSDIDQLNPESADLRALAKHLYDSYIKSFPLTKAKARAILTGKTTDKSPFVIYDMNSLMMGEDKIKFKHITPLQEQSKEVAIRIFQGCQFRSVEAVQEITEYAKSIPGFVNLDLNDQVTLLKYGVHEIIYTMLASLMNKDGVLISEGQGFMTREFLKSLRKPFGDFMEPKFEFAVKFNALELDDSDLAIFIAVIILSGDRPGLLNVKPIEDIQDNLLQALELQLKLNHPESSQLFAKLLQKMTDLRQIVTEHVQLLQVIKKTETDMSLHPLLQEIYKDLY
Method in brief: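 His6-PPARγ-LBD at 100 nM with 100 nM N-terminal biotinylated SRC-1 box2 peptide in 10 mM HEPES, 150 mM NaCl, 5 mM DTT, 0.1% BSA, 0.1 mM CHAPS, pH 7.5, with 1 μM rosiglitazone. Tb anti-His donor, D2-streptavidin acceptor. Compounds in DMSO, 2× dilution series, 2% DMSO final. 30 min at room temperature. IC50 from sigmoidal fit of FRET ratio. Triplicate.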

[7] = Stability in human liver microsomes assessed as parent compound remaining at 5 uM measured after 1 hr in presence of metabolic phase 2 cofactors UDPGA by LC-MS analysis; type: ADME, Microsome; conditions: read-out: Stability
Method in brief: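 Glucuronidation conditions: 5 μM compound with liver microsomes supplemented with UDPGA, 1 h at 37 °C; % remaining determined by LC–MS.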

[8] = biological target: T2, Nuclear receptor ROR-gamma (Homo sapiens, UniProt P51449); assay: (§1) Competitive inverse agonist activity at human N-terminal His6-tagged RORgammat LBD (265 to 518 residues) expressed in Escherichia coli BL21 (DE3) assessed as inhibition of N-terminal biotinylated co-activator SRC1 box2 peptide recruitment measured after 30 mins in presence of 1 uM RORgamma agonist cholesterol by TR-FRET assay
T2 sequence (P51449 whole entry): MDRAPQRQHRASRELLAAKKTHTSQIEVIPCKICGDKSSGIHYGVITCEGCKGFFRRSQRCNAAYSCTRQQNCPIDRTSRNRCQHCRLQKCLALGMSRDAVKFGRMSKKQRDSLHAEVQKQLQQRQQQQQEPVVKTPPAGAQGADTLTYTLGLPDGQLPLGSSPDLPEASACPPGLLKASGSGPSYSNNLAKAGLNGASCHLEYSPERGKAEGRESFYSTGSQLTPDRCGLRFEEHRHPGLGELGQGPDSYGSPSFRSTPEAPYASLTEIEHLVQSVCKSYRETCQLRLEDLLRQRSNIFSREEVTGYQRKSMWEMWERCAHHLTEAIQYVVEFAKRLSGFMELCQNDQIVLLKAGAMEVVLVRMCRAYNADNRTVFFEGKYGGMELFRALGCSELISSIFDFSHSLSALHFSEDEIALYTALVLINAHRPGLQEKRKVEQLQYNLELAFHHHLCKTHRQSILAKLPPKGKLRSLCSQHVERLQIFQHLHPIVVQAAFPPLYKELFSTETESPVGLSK

[9] = biological target: T2, Nuclear receptor ROR-gamma; assay: as §1, with “of 0.25” for “of 1”
[10] = biological target: T2, Nuclear receptor ROR-gamma; assay: as §1, with “absence” for “presence”, “of” for “of 1 uM”
[11] = biological target: T2, Nuclear receptor ROR-gamma; assay: (§2) Inverse agonist activity at human N-terminal His6-tagged RORgammat LBD (265 to 518 residues) expressed in Escherichia coli BL21 (DE3) assessed as inhibition of N-terminal biotinylated co-activator SRC1 box2 peptide recruitment measured after 30 mins by TR-FRET assay
[12] = Protein binding in plasma (unknown origin) at 5 uM measured after 6 hrs by LC-MS based equilibrium dialysis analysis; type: ADME, cell-free; conditions: read-out: PPB (converted)
Method in brief: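 Equilibrium dialysis: plasma incubated with 5 μM compound for 6 h at 37 °C, final compound concentrations determined by LC–MS.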

[13] = biological target: T3, Nuclear receptor ROR-gamma (Homo sapiens) (UniProt P51449); assay: as §2
T3 sequence (whole entry): T2 sequence (P51449 whole entry)

SMILES: O=C(O)c1ccc(NCc2c(-c3c(Cl)cccc3C(F)(F)F)noc2-c2ccco2)cc1
solubility kinetic at 1.5 h, 500 µM [1]: 392 µM (≈ 181 µg/mL) | permeability [2]: 50.4% | remaining at 1 h, 5 µM [3]: 86.5% | CLH [4]: 43.2 µL/min/mg | remaining at 24 h, 2 µM [5]: 100% | IC50 [6]: > 100 µM | remaining at 1 h, 5 µM [7]: 92.8%

SMILES: C[C@H]1O[C@@H](O[C@H]2[C@@H](O)C[C@H](O[C@H]3[C@@H](O)C[C@H](O[C@H]4CC[C@@]5(C)[C@H](CC[C@@H]6[C@@H]5C[C@@H](O)[C@]5(C)[C@@H](C7=CC(=O)OC7)CC[C@]65O)C4)O[C@@H]3C)O[C@@H]2C)C[C@H](O)[C@@H]1O [DIGOXIN]
IC50 [8]: 85.4 µM | IC50 [9]: 33.6 µM | IC50 [10]: 7.01 µM

IC50 [6]: 78.6 µM
SMILES: O=C(O)c1ccc(NCc2c(-c3c(Cl)cccc3C(F)(F)F)noc2-c2ccccc2)cc1

SMILES: CC(C)(C)OC(=O)c1ccc(NC(=O)c2c(-c3c(Cl)cccc3C(F)(F)F)noc2-c2ccccc2)cc1
IC50 [11]: > 100 µM

SMILES: O=C(O)c1ccc(NCc2c(-c3c(Cl)cccc3C(F)(F)F)noc2-c2cccc(O)c2)cc1
IC50 [6]: > 100 µM

solubility kinetic at 1.5 h, 500 µM [1]: 390 µM (≈ 173 µg/mL) | fraction unbound at 6 h, 5 µM [12]: 0.001 | permeability [2]: 23.7% | remaining at 1 h, 5 µM [3]: 100% | remaining at 24 h, 2 µM [5]: 81% | remaining at 1 h, 5 µM [7]: 47.1%
SMILES: O=C(O)c1ccc(-c2nn(C(=O)c3c(Cl)cccc3C(F)(F)F)c3ccccc23)cc1

SMILES: O=C(O)c1ccc(NCc2c(-c3c(Cl)cccc3C(F)(F)F)noc2-c2cccs2)cc1
IC50 [11]: 1.75 µM | IC50 [6]: > 100 µM

SMILES: O=C(O)c1ccc(C(=O)Nc2c(-c3c(Cl)cccc3C(F)(F)F)noc2-c2ccccc2)cc1
IC50 [11]: > 100 µM

SMILES: O=C(O)c1c(-c2c(Cl)cccc2C(F)(F)F)noc1-c1ccccc1
IC50 [11]: > 100 µM

SMILES: O=C(O)c1ccc(NCc2c(-c3c(Cl)cccc3C(F)(F)F)noc2-c2cccc3ccccc23)cc1
IC50 [11]: > 100 µM | IC50 [6]: > 100 µM

solubility kinetic at 1.5 h, 500 µM [1]: 411 µM (≈ 190 µg/mL) | fraction unbound at 6 h, 5 µM [12]: 0.001 | permeability [2]: 33.6% | remaining at 1 h, 5 µM [3]: 85.9% | CLH [4]: 20.7 µL/min/mg | remaining at 24 h, 2 µM [5]: 95.3% | remaining at 1 h, 5 µM [7]: 69.8%
SMILES: O=C(O)c1ccc(NCc2c(-c3c(Cl)cccc3C(F)(F)F)noc2-c2cc[nH]c2)cc1

SMILES: Cc1onc(-c2c(Cl)cccc2C(F)(F)F)c1C(=O)Nc1ccc(C(=O)O)cc1
IC50 [11]: > 100 µM | inhibition [13]: Dose-dependent effect

inhibition [13]: Dose-dependent effect | solubility kinetic at 1.5 h, 500 µM [1]: 490 µM (≈ 239 µg/mL) | fraction unbound at 6 h, 5 µM [12]: 0.022 | permeability [2]: 60.1% | remaining at 1 h, 5 µM [3]: 99.9% | remaining at 24 h, 2 µM [5]: 95.4% | remaining at 1 h, 5 µM [7]: 100%
SMILES: O=C(O)c1ccc(NC(=O)c2c(-c3c(Cl)cccc3C(F)(F)F)noc2-c2ccccc2)cc1

SMILES: O=C(O)Cc1ccc(NC(=O)c2c(-c3c(Cl)cccc3C(F)(F)F)noc2-c2ccccc2)cc1
IC50 [11]: > 100 µM
